High-throughput results deposited in PubChem BioAssay by Broad Institute.
CAL PDZ FP-1: untagged CAL PDZ binding inhibitors, primary screen, biochemical, fluorescence polarization, HTS; Golgi-associated PDZ and coiled-coil motif-containing protein (Homo sapiens), Q9HD26; purified CAL PDZ, TMR-peptide fluorescence polarization, 1 h; inhibition, % at 24.9 µM; 300,000 tested, 0.92% active; AID 602252, 2012;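 active = mean inhibition of at least 30% with at least half of replicates also reaching 30%; inconclusive = no clear call, values can overlap the other calls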
Vif imaging: HIV Vif self-association inhibitors, primary screen, imaging, HEK293T, single point. HEK293T cells, Vif self-association by quenched fluorescence, 24 h. inhibition, % at 7.49 µM. 340,000 tested, 0.35% active. AID 602346, 2012; in the data active = inhibition above about 50%, passing the limit was not always enough; inconclusive = no clear call, values can overlap the other calls; inactive = below about 31%
PvdQ inh: P. aeruginosa PvdQ acylase inhibitors, primary screen, biochemical, fluorescence, plate reader and imaging, single point; AID 488965, 2010; 340,000 tested, 0.063% active; inhibition, % at 10 µM; purified PvdQ acylase; PvdQ acylase [Pseudomonas aeruginosa LESB58]; in the data active = inhibition above about 30%, passing the limit was not always enough; inconclusive = no clear call, values can overlap the other calls
CAL PDZ FP-2: CAL PDZ peptide-binding inhibitors, primary screen, biochemical, fluorescence polarization, Cer-tagged CAL PDZ, HTS. purified CAL PDZ, TMR-peptide fluorescence polarization, 1 h. Golgi-associated PDZ and coiled-coil motif-containing protein (Homo sapiens), Q9HD26. 330,000 tested, 0.02% active. inhibition, % at 20 µM;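 active = highest replicate inhibition of at least 40%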
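Control set: unlabelled peptide and DMSO controls / Material: purified CerCALP PDZ construct / Timing: 1 h incubation at room temperature before polarization reading / Doses: 20 µM, one dose / Detection: fluorescence polarization (mP)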
Glyco luc inh: increase of ERlucT glycosylation luciferase signal, primary screen, N-linked glycosylation inhibitor project, D54 ERlucT cells, luminescence, set 2. 360,000 tested, 0.23% active. AID 588692, 2011. reporter increase, % at 12.5 µM. D54 ERlucT glycosylation luciferase reporter, 24 h; percent of 100 nM tunicamycin response;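 active = mean luciferase reporter signal, scaled so untreated is 0 and the glycosylation-blocking control 100, at or above a set limit in every replicate; inconclusive = mean reaches the limit but not every replicate does; inactive = mean below the limit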;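 also: luciferase carries N-glycosylation sites so blocking glycosylation raises the light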
CDK5 inh: inhibitors of human CDK5/p35 kinase, primary screen, biochemical, single concentration | Cyclin-dependent kinase 5 (Homo sapiens) + Cyclin-dependent kinase 5 activator 1 (Homo … | Recombinant CDK5/p35, ADP-Glo luminescence, 60 min | inhibition, % at 10 µM | 330,000 tested, 0.01% active;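 active = highest replicate inhibition of at least 50% and at least 75% of replicates reaching 50%; inconclusive = only one of the two criteria met; inactive = both criteria failed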
Target sequence (Q00535 whole entry, looked up): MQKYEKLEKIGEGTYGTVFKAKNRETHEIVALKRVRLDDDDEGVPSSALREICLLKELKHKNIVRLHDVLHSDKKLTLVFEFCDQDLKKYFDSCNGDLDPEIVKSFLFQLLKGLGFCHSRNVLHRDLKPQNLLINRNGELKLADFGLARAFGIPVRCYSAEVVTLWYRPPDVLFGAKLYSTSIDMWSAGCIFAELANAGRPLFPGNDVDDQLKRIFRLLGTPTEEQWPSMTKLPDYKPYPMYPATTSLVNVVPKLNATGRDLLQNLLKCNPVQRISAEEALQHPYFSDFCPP
Target sequence (Q15078 whole entry, looked up): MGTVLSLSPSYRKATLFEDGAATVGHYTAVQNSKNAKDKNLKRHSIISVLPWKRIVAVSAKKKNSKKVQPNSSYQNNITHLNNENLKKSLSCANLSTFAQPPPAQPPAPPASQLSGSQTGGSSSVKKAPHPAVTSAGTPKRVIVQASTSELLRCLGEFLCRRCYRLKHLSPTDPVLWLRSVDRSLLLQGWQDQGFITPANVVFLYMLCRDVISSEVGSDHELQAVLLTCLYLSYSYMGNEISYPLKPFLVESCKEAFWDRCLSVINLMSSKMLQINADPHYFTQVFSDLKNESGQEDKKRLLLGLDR
Of the large screens only hits and unclear results are named; the others gave an inactive call. Sampled rows, rich in hits. Any-hit rate of the full collection: about 1.4%.

Cc1cccc(N(C(=O)CCC(=O)Nc2ccccn2)C(C(=O)NC(C)C)c2ccc(F)cc2)c1 (stereo unspecified)	none
COC(=O)c1ccc(NC(=O)CC(=O)Nc2ccc(C(=O)OC)cc2)cc1	none
CC(C)CC(NC(=O)c1ccc(Cl)cc1)C(=O)OCC(=O)c1ccc2c(c1)NC(=O)CO2 (stereo unspecified)	Glyco luc inh 60
CC/C(=N/Nc1ccc(Cl)cc1)c1cnnc(SC)n1	none
Nc1ccc(C(=O)c2ccccc2C(=O)O)cc1Cl	Vif imaging 55.0 (no result: CAL PDZ FP-1)
CCc1noc(C)c1C(=O)NNC(=O)c1ccc(N(CC)CC)cc1	Vif imaging 60
Cc1cc(C)n(/N=C\c2c(O)ccc3ccccc23)c(=O)c1C(N)=O	CAL PDZ FP-1 50
N#Cc1ccc(S(=O)(=O)N2CCN(CC(=O)NCC3(N4CCOCC4)CCCCC3)CC2)cc1	none
COc1ccc(C2=COc3ccccc3C(=O)N2)cc1	none
COc1ccc(C(=O)CSc2nnc(-c3cc4ccccc4cc3O)n2Cc2ccco2)cc1	Glyco luc inh 33
NC(=NCCc1ccc(Cl)cc1)NS(=O)(=O)c1ccccc1	none (no result: CAL PDZ FP-1)
O=C(/C=C/Sc1ccccc1)c1ccc(Cl)cc1	Glyco luc inh 44
O=c1ccn([C@@H]2O[C@H](CNCC3=Cc4cc(O)ccc4OC3)[C@@H](O)[C@H]2O)c(=O)[nH]1	none
Cc1cc(C)nc(SCc2cc(=O)c(OC(=O)c3cc([N+](=O)[O-])ccc3Cl)co2)n1	none (no result: CDK5 inh)
O=C(NCc1ccc2c(c1)OCO2)c1nc(Cn2cc(Br)cn2)no1	CAL PDZ FP-1 37
O=C1c2ccccc2C(=O)N1COc1ccc(S(=O)(=O)N2CCOCC2)cc1[N+](=O)[O-]	CAL PDZ FP-1 50
O=C(CN1C(=O)NC2(CCCC2)C1=O)N1CCN(c2ccc(C(F)(F)F)cc2[N+](=O)[O-])CC1	none (no result: CAL PDZ FP-1)
CCOC(=O)/C=C1\SCC(=O)N1Cc1nnc(-c2ccccc2Br)o1	CAL PDZ FP-1 59.8
COc1ccc(CCNC(=O)Cn2c(=O)n(-c3ccc(F)cc3F)c(=O)c3sccc32)cc1OC	CAL PDZ FP-1 32 (no result: CAL PDZ FP-2)
CCOc1ccc(NC(=S)NC(=O)C2CCCC2)cc1	CAL PDZ FP-1 32
CCN1C/C(=C/c2ccc(OC)c(O)c2)C(=O)/C(=C/c2ccc(OC)c(O)c2)C1	none (no result: CAL PDZ FP-1)
O=C(NCc1ccccc1)c1ccc(S(=O)(=O)N2CCCC2)cc1	none (no result: Vif imaging)
CCN(CC)c1c(C)nc2ccc(C(=O)N3CCN(C(=O)c4ccco4)CC3)cn12	none (no result: CAL PDZ FP-1, PvdQ inh, CAL PDZ FP-2, CDK5 inh)
COc1ccc(C(=O)NCCC2=CCCCC2)cc1OC1CCN(C(C)C)CC1	none
O=C(NCC1CCCO1)c1cn(Cc2ccccc2)nc1-c1ccc(Cl)cc1 (stereo unspecified)	none
O=C(CNC(=O)c1ccccc1Cl)N/N=C/c1ccc2c(c1)OCO2	CAL PDZ FP-1 96
CN(C)c1c([N+](=O)[O-])cc(N2C(=O)C=CC2=O)cc1[N+](=O)[O-]	CAL PDZ FP-1 36.5
CCOC(=O)C1=CCC(c2ccc(Cl)cc2)N(S(=O)(=O)c2ccc(C)cc2)C1 (stereo unspecified)	none (no result: CAL PDZ FP-1, Vif imaging, PvdQ inh, CAL PDZ FP-2, CDK5 inh)
Cc1ccc(S(=O)(=O)Nc2cc3c(cc2N2CCOCC2)n(C)c(=O)c(=O)n3C)cc1	CAL PDZ FP-1 36
Oc1cccc2ccc(/C=C/c3ccccc3Br)nc12	CAL PDZ FP-1 59
Cc1ccc(S(=O)(=O)[N-]c2nc3ccccc3nc2-n2cc[n+](Cc3ccccc3)c2)cc1	Glyco luc inh 43
CC[C@H](C)C(=O)O[C@H]1CCC=C2C=C[C@H](C)[C@H](CC[C@@H]3C[C@@H](O)CC(=O)O3)[C@H]21	Glyco luc inh 54
COc1ccc(CC(N)c2csc(Nc3nc(C)cnc3C)n2)cc1 (stereo unspecified)	none (no result: CAL PDZ FP-1, PvdQ inh, CAL PDZ FP-2, CDK5 inh)
Cc1ccc(OCCCCn2ccnc2C)c(C)c1	CAL PDZ FP-1 79
COc1ccc(C(=O)Nc2c(Cl)cc(Cl)cc2C(=O)NCc2ccco2)cc1	none
COC(=O)c1ccc(C)c(NC(=O)CCCN2C(=O)CN(C)C2=O)c1	none
COc1ccccc1N1CCN(C2CCCN(C(=O)c3cc(C4CC4)on3)C2)CC1 (stereo unspecified)	CAL PDZ FP-1 128
CC(=O)NC(Cc1ccccc1F)C(=O)NC1CCN(C(=O)c2cnccn2)CC1 (stereo unspecified)	Vif imaging 55 (no result: CAL PDZ FP-1)
Cc1cc(C)c(S(=O)(=O)NCc2ccc3c(c2)OCO3)c(C)c1	CAL PDZ FP-1 69 (no result: CAL PDZ FP-2)
O=c1oc(C2(O)CCCCC2)cc2ccc(-c3ccc4[nH]ccc4c3)cc12	none
CCOC(=O)C(CC(=O)c1ccccc1)CC(=O)c1ccccc1	none
CN(CCO)c1ccc(C=NNc2ccc([N+](=O)[O-])cc2S(=O)(=O)Nc2ccccc2C(=O)O)cc1	none (no result: CAL PDZ FP-1, Vif imaging, PvdQ inh, CAL PDZ FP-2, CDK5 inh)
O=C(O)c1cccc2c1C(=O)c1ccc(N3CCN(Cc4ccc5c(c4)OCO5)CC3)cc1S2(=O)=O	none (no result: CAL PDZ FP-1, PvdQ inh, CAL PDZ FP-2, CDK5 inh)
O=C(NCc1ccc2c(c1)OCO2)c1nc(Cn2ccc([N+](=O)[O-])n2)no1	none
Cc1cccc2cc(-c3nc4ccc(C(=O)O)cc4[nH]3)c(=O)oc12	CAL PDZ FP-1 81 (no result: CAL PDZ FP-2)
CCOc1ccc(NC(=O)CN(C)S(=O)(=O)c2cccs2)cc1	CAL PDZ FP-1 59
COc1ccc2c(COC(=O)[C@H](C)NS(=O)(=O)c3ccccc3F)cc(=O)oc2c1	none
COC(=O)c1ccc(NC(=O)CNc2ccccc2)cc1	CAL PDZ FP-1 43
COc1ccc(OCC(=O)Nc2nc3c(s2)CCCC3)cc1	CAL PDZ FP-1 72
O=[N+]([O-])c1cccnc1Oc1ccc(OCc2ccccc2)cc1	none
CN(C)S(=O)(=O)c1cccc(COc2ncnc3c(Cl)cc(Cl)cc23)c1	CAL PDZ FP-1 56
Cc1csc(SC(C)C(=O)NCc2ccc3c(c2)OCO3)n1 (stereo unspecified)	CAL PDZ FP-1 64
O=C(CCNC(=O)c1ccco1)Nc1ccc(OC(F)(F)F)cc1	Vif imaging 111
c1cncc(-c2nc3ccccc3[nH]2)c1	none
CC/C(=N/Nc1cccc(C)c1)c1cnnc(SC)n1	Vif imaging 82
Cc1cc(NC(=O)CSc2nc3c(sc4ccccc43)c(=O)n2CCCN2CCOCC2)n[nH]1	Vif imaging 94.0
Cc1nonc1CN(C)C(=O)c1cc(COc2ccc(F)cc2Cl)on1	none
O=C(O)CCC1(CCC(=O)O)CCCC(CCC(=O)O)(CCC(=O)O)C1=O	CAL PDZ FP-1 80
CCN(CC)c1ccc2cc(-c3nnc(-c4ccccc4)o3)c(=O)oc2c1	Vif imaging 179 (no result: CAL PDZ FP-1)
C=C(C)CN(CC)C(=O)CSc1ccc(S(=O)(=O)N2CCN(C)CC2)cn1	none
